# SENP6 inh – SENP6 protease inhibitors, primary screen, biochemical, luminescence, uHTS. Sentrin-specific protease 6 (Homo sapiens), Q9GZR1. Recombinant SENP6 catalytic domain, aminoluciferin luminescence. inhibition, % at 10 µM. actives 1.8% (n = 330,000);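 active = inhibition above about 50% at the single tested dose, limit read from the data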;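 note: plate controls were DMSO wells with enzyme for no effect and DMSO wells lacking enzyme for full effect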
# Target sequence (Q9GZR1 628-1112 limits assumed): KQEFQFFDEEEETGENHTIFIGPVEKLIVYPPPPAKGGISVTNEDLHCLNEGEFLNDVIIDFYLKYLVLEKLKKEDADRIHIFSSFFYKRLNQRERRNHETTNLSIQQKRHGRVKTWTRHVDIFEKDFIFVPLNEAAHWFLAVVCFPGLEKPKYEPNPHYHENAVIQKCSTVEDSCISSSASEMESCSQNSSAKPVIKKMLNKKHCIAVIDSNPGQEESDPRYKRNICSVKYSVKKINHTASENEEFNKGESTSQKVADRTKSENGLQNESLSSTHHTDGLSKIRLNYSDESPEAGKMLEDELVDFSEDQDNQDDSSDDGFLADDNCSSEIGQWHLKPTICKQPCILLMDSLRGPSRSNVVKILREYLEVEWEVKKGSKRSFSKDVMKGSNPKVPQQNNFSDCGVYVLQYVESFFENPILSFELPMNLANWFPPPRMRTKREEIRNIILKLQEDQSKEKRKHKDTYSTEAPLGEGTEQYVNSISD
# SENP1 FRET inh – human SENP1 catalytic domain inhibitors, primary screen, biochemical, FRET, uHTS. recombinant SENP1 catalytic domain, CyPet-SUMO1-YPet FRET cleavage. inhibition, % at 10 µM. actives 0.21% (n = 360,000);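 active = inhibition at least 30% at 10 µM, raw YFP signal under a set limit, fluorescence ratio 0.5 to 1.5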;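 note: 0% = enzyme with DMSO and 100% = no enzyme wells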
#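 Assay system – human recombinant His6-tagged SENP1 catalytic domain enzyme · Input – SENP1 enzyme, 20 pM final · Buffer or medium – Tris pH 8 buffer plus EDTA, NaCl, BME, BSA, NP40, catalase · Schedule – 50 min reaction at room temperature · Technique – FRET read of cyan and yellow fluorescence · Control set – no-enzyme wells low, DMSO-plus-enzyme wells high control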
# SENP8 block-1 – human SENP8 protease inhibitors, primary screen, biochemical, fluorescence, Nedd8 protein substrate, uHTS; actives 0.64% (n = 360,000); recombinant SENP8; inhibition, % at 20 µM; in the data active = inhibition mostly above about 40%, no sharp cut-off; inactive = mostly below about 27%
# Target sequence (Q96LD8 whole entry, looked up): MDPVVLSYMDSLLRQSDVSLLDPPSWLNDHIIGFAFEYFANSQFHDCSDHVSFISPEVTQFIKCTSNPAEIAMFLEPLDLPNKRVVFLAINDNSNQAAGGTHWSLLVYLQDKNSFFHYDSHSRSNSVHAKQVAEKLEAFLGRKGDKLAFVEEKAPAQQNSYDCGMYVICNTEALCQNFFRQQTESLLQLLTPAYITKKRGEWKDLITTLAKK
# SENP7 inh – SENP7 protease inhibitors, primary screen, biochemical, luminescence, uHTS; inhibition, % at 5 µM; actives 1.5% (n = 330,000); recombinant SENP7, Z-RLRGG-aminoluciferin luminescence, 40 min; Sentrin-specific protease 7 (Homo sapiens), Q9BQF6;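 active = inhibition above about 50% at the single test dose, limit read from the data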;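 note: plate controls were DMSO with enzyme for no effect and no enzyme buffer wells for full effect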
# HSP90 refold inh – HSP90 inhibitors, primary screen, cell lysate, luminescence; Heat shock protein HSP 90 (rabbit reticulocyte lysate; luciferase refolding); inhibition, % at 5.6 µM; Rabbit reticulocyte lysate, luciferase refolding luminescence, 3 h; actives 0.91% (n = 290,000);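 active = inhibition above the screen-wide mean plus 3 SD, computed separately per campaign, cut at about 16% in these data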;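 note: 0% = DMSO wells and 100% = 60 µM geldanamycin wells; inhibitors lower the luminescence because luciferase stays unfolded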
# SENP8 block-2 – SENP8 protease inhibitors, primary screen, biochemical, luminescence; purified SENP8, Z-RLRGG-aminoluciferin cleavage; Sentrin-specific protease 8 (Homo sapiens), Q96LD8; actives 1.2% (n = 330,000); inhibition, % at 10 µM; in the data active = inhibition above about 50%
# HSP90 inh confirm – HSP90 inhibitors, confirmation, cell lysate, luminescence; inhibition, % at 5.9 µM; rabbit reticulocyte lysate, luciferase refolding luminescence, 3 h; actives 64% (n = 2,300); shares compounds with HSP90 refold inh; in the data active = inhibition above about 18%;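 note: 0% = vehicle wells and 100% = reference inhibitor wells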
# FLuc counter – firefly luciferase inhibitors, HSP90 counter-screen, confirmation, artefact control for HSP90 inhibitor project, biochemical, luminescence, triplicate | shares compounds with HSP90 refold inh | purified native firefly luciferase | inhibition, % at 5.9 µM | actives 48% (n = 2,300) | AID 1847, 2009;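 active = inhibition above the mean inhibition of all tested sample wells plus 3 SD, cut at about 10% in these data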;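 note: 0% = DMSO with luciferase and 100% = wells lacking luciferase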
# * hit, by the source's call; i = inactive; nt = no result given. This is a sample that favours compounds with a hit; in the whole collection about 2.9% have one here.
SMILES,SENP6 inh,SENP1 FRET inh,SENP8 block-1,SENP7 inh,HSP90 refold inh,SENP8 block-2,others
O=C1CC=C2C3CC4N(CCC45c4ccccc4N1C25)CC3=CCO (configuration not stated),nt,-0.7,8.9,nt,nt,nt,
c1ccc(CN2CCN(Cc3ccc4ccccc4c3)CC2)cc1,13.4,0.8,6.1,7.0,16.9*,2.4,
Cc1ccccc1-n1c(O)c(/C=N/NC(=O)c2ccccc2O)c(=O)[nH]c1=S,4.4,-32.9,-311.7,1.0,21.3*,18.7,HSP90 inh confirm=51.7*;FLuc counter=48.5*
Cc1cccc(C)c1-n1nnnc1C(CCc1ccccc1)N1CCC2(CC1)C(=O)NCN2c1ccccc1 (configuration not stated),nt,0.4,25.7,nt,nt,nt,
Nc1c(C(=O)NC2CCCC2)c2nc3ccccc3nc2n1CC1CCCO1 (configuration not stated),92.1*,-18.0,i,90.4*,2.5,93.1*,
CC(=O)NC1=C(N2CC2C)C(=O)C(NC(C)=O)=C(N2CC2C)C1=O (configuration not stated),nt,0.7,64.9*,nt,nt,nt,
COC(=O)C1=C(C(=O)OC)SC2(S1)C(C(=O)OC)=C(C(=O)OC)Sc1c2ssc1=O,nt,7.8,42.8*,nt,nt,nt,
Nc1c(C(=O)NCC2CCCO2)c2nc3ccccc3nc2n1Cc1ccco1 (configuration not stated),4.8,-39.2,-467.6,-2.2,1.0,-5.7,
Nc1ccccc1C(=O)OCC(=O)c1ccc2c(c1)OCCO2,95.4*,2.1,-140.1,98.5*,1.0,94.8*,
C/C(CC(c1ccccc1)c1c(O)c2ccccc2oc1=O)=N\Nc1ccc([N+](=O)[O-])cc1[N+](=O)[O-] (configuration not stated),94.6*,2.6,-2.9,-6.2,1.4,-4.3,
CN1CCN(c2ccc(S(C)(=O)=O)cc2[N+](=O)[O-])CC1,8.0,0.5,-2.3,5.8,-0.2,-2.3,
CSCCC(c1nnnn1C1CCCCC1)N1CCC2(CC1)C(=O)NCN2c1ccccc1 (configuration not stated),nt,-1.4,24.1,nt,nt,nt,
O=C1CN=C(c2ccccc2)c2cc(Cl)ccc2N1,0.6,0.6,8.0,4.0,nt,15.6,
O=C1C(=O)c2ccccc2-c2ccccc21,97.0*,0.9,108.0*,97.1*,11.0,93.2*,
O=c1c2ccccc2nc(-c2ccccc2)n1-c1ccccc1,-0.1,2.9,4.5,-5.3,3.9,5.4,
CN1/C(=C\C=Nc2ccccc2)C(C)(C)c2ccccc21,1.0,-61.6,-15.1,2.2,-2.9,3.2,
CCc1ccc(N2C(=O)NC(=O)/C(=C\c3cccn3CCOc3ccc(C(C)C)cc3)C2=O)cc1,-8.6,-24.2,-16.3,-3.2,31.0*,-6.7,
O=C1CC=C2C3CC4N(CCC45c4cc(O)c(O)cc4N1C25)CC3=CCBr (configuration not stated),nt,-3.2,59.3*,nt,nt,nt,
C[n+]1c2ccccc2nc2ccc(NCCO)cc21,81.2*,14.2,89.8*,41.0,6.4,71.4*,
O=c1c2ccccc2[se]n1-c1ccccc1,72.2*,-1.1,-10.7,57.9*,0.2,61.2*,
O=c1c2ccccc2nc(/C=C/c2ccccc2O)n1-c1ccccc1O,2.8,49.2*,-147.1,-1.8,0.4,-2.3,
Cc1cc(C(=O)OCC(=O)Nc2ccc(F)cc2)c(C)n1C1CC1,3.1,-8.9,10.4,3.1,nt,4.7,
Cc1cccc(OP(N)(=O)Oc2cccc(C)c2C)c1C,-4.3,-1.1,23.2,-1.1,2.8,-11.0,
COC(=O)C1=C(c2cc3ccccc3o2)C[C@@H]2CC[C@H]1N2C(=O)NCc1ccc(C(F)(F)F)cc1,-2.3,1.2,14.6,4.8,nt,2.4,
CC1COC2N=C(N[N+](=O)[O-])NC2O1 (configuration not stated),-7.3,1.2,10.8,-6.5,5.1,-11.7,
SMILES,SENP6 inh,SENP1 FRET inh,SENP8 block-1,SENP7 inh,HSP90 refold inh,SENP8 block-2,others
c1ccc(CCN2CCCCC2)nc1,nt,-2.0,7.7,nt,nt,nt,
O=C(NCC(c1cccnc1)N1CCOCC1)Oc1ccccc1 (configuration not stated),1.4,-1.4,4.5,3.7,-1.9,-3.2,
CCOP(=O)(OCC)C(O)c1ccc2c(c1)OCO2 (configuration not stated),-11.6,1.4,6.8,-3.9,-0.8,0.0,
N#CC(c1cccnc1)N1CCOCC1 (configuration not stated),13.1,0.2,2.5,-3.7,16.2*,-8.9,
CN1C(=O)/C(=C/c2ccc(N3CCCCCC3)o2)C(=O)NC1=S,-31.6,81.4*,14.8,11.0,3.8,4.9,
CS(=O)(=O)c1ccc(C2=C(CNC(=O)c3ccncc3)[C@H]3CC[C@@H](C2)N3Cc2ccco2)cc1,nt,-0.8,-12.0,nt,nt,nt,
Cc1cc(C=C2C(=O)N(C)C(=S)N(C)C2=O)c(C)n1C1CCCCC1,4.0,37.3,41.2*,-2.5,3.9,-2.7,
CCn1nc(-c2ccccc2)nc2c(=O)n(C)c(=O)nc1-2,88.9*,-1.5,17.1,96.2*,83.4*,91.8*,
O=C1NCN(c2ccccc2)C12CCN(C(c1nnnn1C1CCCC1)C1CC1)CC2 (configuration not stated),nt,0.3,26.8,nt,nt,nt,
CCCC(=O)NC1=C(N2CC2)C(=O)C(NC(=O)CCC)=C(N2CC2)C1=O,nt,4.1,66.0*,nt,nt,nt,
N#CC(C#N)=Cc1ccc(C=C(C#N)C#N)cc1,nt,21.1,-6.1,nt,48.7*,nt,
C[C@]12CC[C@H](O)CC1=CC(=O)C1C2CC[C@]2(C)C(=O)CCC12 (some centres not stated),24.7,4.7,6.5,-1.1,nt,5.1,
O=[N+]([O-])c1ccc(N(CCO)CCO)c2c1no[n+]2[O-],nt,19.6,51.4*,nt,nt,nt,
COc1cc(O)c(C(=O)O)c(-c2cc(O)c(O)cc2C)c1,10.5,-7.1,65.8*,-3.2,nt,5.7,
O=C1CCCC2=C1C(c1cccnc1)Nc1ccccc1N2 (configuration not stated),-18.3,1.6,30.0,-11.6,1.8,-2.1,
CN1/C(=C\C=C2C(=O)NC(=O)NC2=O)C(C)(C)c2ccccc21,-22.5,-36.1,21.6,0.9,0.9,-4.9,
[N-]=[N+]=NCc1cn2cccnc2n1,-11.9,0.8,-446.7,1.3,-0.2,-4.5,
O=c1c2ccccc2nc(/C=C/c2ccccc2F)n1-c1ccccc1O,-1.6,1.6,-29.7,1.4,0.4,-3.1,

# Compound activity from PubChem.
